From article PMC3873039 (Anti-Cancer Agents in Medicinal Chemistry, 2013)

Experiments:
MOLT-3 [1] = assay: Hoechst 33342 nuclear morphological analysis of apoptosis; assay type: cell-based; settings: Homo sapiens, MOLT-3, 24 h, read-out: AP50 (50% induction of apoptosis), Hoechst 33342 staining (Hoe)
Summary of the method: (§1)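 Seeded at 0.5 x 10⁶ cells/well in 12-well plates and treated 24 h. Cells were pelleted (400 g, 5 min, 4 °C), washed in PBS, fixed in 4% paraformaldehyde, cytospun, air-dried, then stained with 10 μg/ml Hoechst 33342 for 10 min in the dark. Fluorescence microscopy: 200 cells counted, scored by condensed/intense nuclei, shrinkage, blebbing and apoptotic bodies. % apoptotic nuclei calculated. AP50 = concentration giving 50% apoptotic cells.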

HL60 [2] = assay: Cell cycle analysis, propidium iodide flow cytometry; assay type: cell-based, human; settings: HL60, IC50 dose, 24 h; vehicle control S = 33.6%
Summary of the method: (§2)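 Seeded at 0.5 x 10^6 cells per well in 12-well plates and treated 24 h at the IC50 concentration of each test compound from CellTiter-Glo. Cells were pelleted (400 g, 5 min), PBS-washed and fixed in 80% ethanol overnight at -20 °C. Staining used 50 µg/mL PI plus RNase overnight at 4 °C.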

K562 [3] = assay: NucView caspase 3 activity assay by flow cytometry; assay type: cell-based, human; settings: for EC50: Homo sapiens, K562, 24 h, read-out: AP50 (50% induction of apoptosis), Caspase 3 activity assay (C3); for The lowest dose of polyphenols at which there was a significant induction of apoptosis compared to the vehicle control: K562, caspase 3 activity, 24 h, p<0.05
Summary of the method: (§3)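 Seeded at 0.5 x 10⁶ cells/well and treated 24 h, with series of 0–50 or 0–250 µM depending on compound. Normalized to vehicle (0% apoptosis). Mean ± STD, three independent experiments in triplicate. One-way ANOVA/Tukey, p<0.05. AP50 = concentration giving 50% apoptotic cells.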

HL60 [4] = assay: Hoechst 33342 nuclear morphological analysis of apoptosis; assay type: cell-based; settings: Homo sapiens, HL-60, 24 h, read-out: AP50 (50% induction of apoptosis), Hoechst 33342 staining (Hoe)
Summary of the method: as §1

non-tumor cells (CD34+) [5] = assay: NucView caspase 3 activity assay by flow cytometry; assay type: cell-based; settings: 24 h; for EC50: read-out: AP50 (50% induction of apoptosis), Caspase 3 activity assay (C3); for The lowest dose of polyphenols at which there was a significant induction of apoptosis compared to the vehicle control: CD34+ non-tumour control cells, caspase 3 activity, p<0.05
K562 [6] = assay: Cell cycle analysis, propidium iodide flow cytometry; assay type: cell-based, human; settings: K562, IC50 dose, 24 h
Summary of the method: as §2

CCRF-CEM [7] = assay: CellTiter-Glo luminescent cell viability assay; assay type: cell-based, human; settings: 24 h, doses 0, 2, 10, 50, 250, 500 µM, p<0.05
Summary of the method: (§4)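 Cells grown in RPMI 1640 with 10% FBS, 1.5 mM L-glutamine and penicillin/streptomycin at 37 °C, 5% CO2. Seeded at 2.5 x 10³ cells/well and exposed 24 h to ethanol-dissolved test compound (0, 2, 10, 50, 250, 500 µM) with 0.1% ethanol vehicle. ATP luminescence normalized to vehicle (100%). IC50 taken from linear regression. Lowest significant dose set by one-way ANOVA/Tukey, p<0.05. Triplicates, three independent experiments.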

MOLT-3 [8] = assay: Cell cycle analysis, propidium iodide flow cytometry; assay type: cell-based, human; settings: MOLT-3, IC50 dose, 24 h; vehicle control G0/G1 = 64.5%
Summary of the method: as §2

[9] = tested on: non-tumor progenitor cells (CD34+); assay: Cell cycle analysis, propidium iodide flow cytometry; assay type: cell-based; settings: 24 h, within the IC50 ranges used to treat the leukemic cell lines
U937 [10] = assay: Cell cycle analysis, propidium iodide flow cytometry; assay type: cell-based, human; settings: U937, IC50 dose, 24 h; vehicle control G0/G1 = 44.03%
Summary of the method: as §2

CCRF-CEM [11] = assay: Hoechst 33342 nuclear morphological analysis of apoptosis; assay type: cell-based; settings: Homo sapiens, 24 h, read-out: AP50 (50% induction of apoptosis), Hoechst 33342 staining (Hoe)
Summary of the method: as §1

KG1a [12] = assay: NucView caspase 3 activity assay by flow cytometry; assay type: cell-based, human; settings: 24 h; for EC50: Homo sapiens, KG-1a, read-out: AP50 (50% induction of apoptosis), Caspase 3 activity assay (C3); for The lowest dose of polyphenols at which there was a significant induction of apoptosis compared to the vehicle control: KG1a, caspase 3 activity, p<0.05
Summary of the method: as §3

MOLT-3 [13] = assay: CellTiter-Glo luminescent cell viability assay; assay type: cell-based, human; settings: MOLT-3, 24 h, doses 0, 2, 10, 50, 250, 500 µM, p<0.05
Summary of the method: as §4

CCRF-CEM [14] = assay: Cell cycle analysis, propidium iodide flow cytometry; assay type: cell-based, human; settings: IC50 dose, 24 h, vehicle control G0/G1 = 41.9%
Summary of the method: as §2

JURKAT = assay: CellTiter-Glo luminescent cell viability assay; assay type: cell-based, human; settings: 24 h, doses 0, 2, 10, 50, 250, 500 µM, p<0.05
Summary of the method: as §4

MOLT-3 [15] = assay: NucView caspase 3 activity assay by flow cytometry; assay type: cell-based, human; settings: for EC50: Homo sapiens, MOLT-3, 24 h, read-out: AP50 (50% induction of apoptosis), Caspase 3 activity assay (C3); for The lowest dose of polyphenols at which there was a significant induction of apoptosis compared to the vehicle control: MOLT-3, caspase 3 activity, 24 h, p<0.05
Summary of the method: as §3

KG1a [16] = assay: Hoechst 33342 nuclear morphological analysis of apoptosis; assay type: cell-based; settings: Homo sapiens, KG-1a, 24 h, read-out: AP50 (50% induction of apoptosis), Hoechst 33342 staining (Hoe)
Summary of the method: as §1

U937 [17] = assay: CellTiter-Glo luminescent cell viability assay; assay type: cell-based, human; settings: U937, 24 h, doses 0, 2, 10, 50, 250, 500 µM, p<0.05
Summary of the method: as §4

K562 [18] = assay: CellTiter-Glo luminescent cell viability assay; assay type: cell-based, human; settings: K562, 24 h, doses 0, 2, 10, 50, 250, 500 µM, p<0.05
Summary of the method: as §4

KG1a [19] = assay: CellTiter-Glo luminescent cell viability assay; assay type: cell-based, human; settings: 24 h; for IC50: Homo sapiens, KG-1a, read-out: IC50 (50% inhibition of cellular proliferation); for The lowest dose of polyphenols at which there was a significant inhibition of cell proliferation compared to the vehicle control: KG1a, doses 0, 2, 10, 50, 250, 500 µM, p<0.05
Summary of the method: as §4

non-tumor cells (CD34+) [20] = assay: Hoechst 33342 nuclear morphological analysis of apoptosis; assay type: cell-based; settings: 24 h, read-out: AP50 (50% induction of apoptosis), Hoechst 33342 staining (Hoe)
Summary of the method: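 CD34+ cells treated 24 h across the IC25–IC50 range, then pelleted (400 g, 4 °C) and fixed in 4% paraformaldehyde/PBS. Cytospins were air-dried and stained with 10 μg/ml Hoechst 33342 for 10 min in the dark, then viewed by fluorescence microscopy. 200 cells were scored per sample as % apoptotic nuclei (shrinkage, blebbing, chromatin condensation, apoptotic bodies). AP50 = concentration giving 50% apoptosis.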

CCRF-CEM [21] = assay: NucView caspase 3 activity assay by flow cytometry; assay type: cell-based, human; settings: 24 h; for EC50: Homo sapiens, read-out: AP50 (50% induction of apoptosis), Caspase 3 activity assay (C3); for The lowest dose of polyphenols at which there was a significant induction of apoptosis compared to the vehicle control: caspase 3 activity, p<0.05
Summary of the method: as §3

HL60 [22] = assay: CellTiter-Glo luminescent cell viability assay; assay type: cell-based, human; settings: HL60, 24 h, doses 0, 2, 10, 50, 250, 500 µM, p<0.05
Summary of the method: as §4

| EC50 (MOLT-3 [1]) [µM] | EC50 (K562 [3]) [µM] | EC50 (HL60 [4]) [µM] | EC50 (CCRF-CEM [11]) [µM] | EC50 (KG1a [12]) [µM] | EC50 (MOLT-3 [15]) [µM] | EC50 (KG1a [16]) [µM] | SMILES | Percentage of cells in S phase of cell cycle (significant accumulation) (HL60 [2]) | The lowest dose of polyphenols at which there was a significant induction of apoptosis compared to the vehicle control (K562 [3]) [µM] | EC50 (non-tumor cells (CD34+) [5]) [µM] | The lowest dose of polyphenols at which there was a significant induction of apoptosis compared to the vehicle control (non-tumor cells (CD34+) [5]) [µM] | The lowest dose of polyphenols at which there was a significant inhibition of cell proliferation compared to the vehicle control (CCRF-CEM [7]) [µM] | Percentage of cells in G0/G1 phase of cell cycle (significant accumulation) (MOLT-3 [8]) | Cell cycle arrest in non-tumour control cells [9] | Percentage of cells in G0/G1 phase of cell cycle (significant accumulation) (U937 [10]) | The lowest dose of polyphenols at which there was a significant induction of apoptosis compared to the vehicle control (KG1a [12]) [µM] | The lowest dose of polyphenols at which there was a significant inhibition of cell proliferation compared to the vehicle control (MOLT-3 [13]) [µM] | Percentage of cells in G0/G1 phase of cell cycle (significant accumulation) (CCRF-CEM [14]) | The lowest dose of polyphenols at which there was a significant inhibition of cell proliferation compared to the vehicle control (JURKAT) [µM] | The lowest dose of polyphenols at which there was a significant induction of apoptosis compared to the vehicle control (MOLT-3 [15]) [µM] | also measured |
| --- | --- | --- | --- | --- | --- | --- | --- | --- | --- | --- | --- | --- | --- | --- | --- | --- | --- | --- | --- | --- | --- |
| 150 | > 250 | 190 | 150 | > 250 | 50 | 360 | O=C1c2cccc(O)c2C(=O)c2c(O)cc(CO)cc21 [Aloe - Emodin, Aloe-emodin] | S =35% | 50 | > 250 | 250 | 50 | G0/G1 = 68% | No Arrest <500µM | G0/G1 =53% | 50 | 50 | G0/G1 =49% | 50 | 50 | Percentage of cells in G2/M phase of cell cycle (significant accumulation) (K562 [6]; vehicle control G2/M = 13.6%): G2/M =20%; The lowest dose of polyphenols at which there was a significant inhibition of cell proliferation compared to the vehicle control (U937 [17]): 50 µM; The lowest dose of polyphenols at which there was a significant inhibition of cell proliferation compared to the vehicle control (K562 [18]): 50 µM; IC50 (KG1a [19]): 310 µM; The lowest dose of polyphenols at which there was a significant inhibition of cell proliferation compared to the vehicle control (KG1a [19]): 50 µM; EC50 (non-tumor cells (CD34+) [20]): > 500 µM; EC50 (CCRF-CEM [21]): 50 µM; The lowest dose of polyphenols at which there was a significant induction of apoptosis compared to the vehicle control (CCRF-CEM [21]): 50 µM; The lowest dose of polyphenols at which there was a significant inhibition of cell proliferation compared to the vehicle control (HL60 [22]): 50 µM |
| 38 | > 250 | 75 | 40 | > 250 | 140 | > 500 | O=c1cc(-c2ccccc2)oc2cc(O)cc(O)c12 [Chrysin] | S =45.5% | 250 | > 250 | 250 | 50 | G0/G1 =69.3% | No Arrest <250µM | G0/G1 =70% | 250 | 50 | G0/G1 =49.4% | 50 | 50 | Percentage of cells in G0/G1 phase of cell cycle (significant accumulation) (K562 [6]; vehicle control G0/G1 = 53.7%): G0/G1 =59%; The lowest dose of polyphenols at which there was a significant inhibition of cell proliferation compared to the vehicle control (U937 [17]): 50 µM; The lowest dose of polyphenols at which there was a significant inhibition of cell proliferation compared to the vehicle control (K562 [18]): 250 µM; IC50 (KG1a [19]): 335 µM; The lowest dose of polyphenols at which there was a significant inhibition of cell proliferation compared to the vehicle control (KG1a [19]): 250 µM; EC50 (non-tumor cells (CD34+) [20]): > 500 µM; EC50 (CCRF-CEM [21]): 250 µM; The lowest dose of polyphenols at which there was a significant induction of apoptosis compared to the vehicle control (CCRF-CEM [21]): 50 µM; The lowest dose of polyphenols at which there was a significant inhibition of cell proliferation compared to the vehicle control (HL60 [22]): 50 µM |
